The record followed here is ChEMBL document CHEMBL3822431, “Hydroxychalcone inhibitors of Streptococcus mutans glucosyl transferases and biofilms as potential anticaries agents” (Bioorg Med Chem Lett, 2016).

Assay [1] concerns the target T1, Glucosyltransferase-I (Streptococcus mutans serotype c (strain ATCC 700610 / UA159)) (UniProt P08987).
T1 sequence (whole entry): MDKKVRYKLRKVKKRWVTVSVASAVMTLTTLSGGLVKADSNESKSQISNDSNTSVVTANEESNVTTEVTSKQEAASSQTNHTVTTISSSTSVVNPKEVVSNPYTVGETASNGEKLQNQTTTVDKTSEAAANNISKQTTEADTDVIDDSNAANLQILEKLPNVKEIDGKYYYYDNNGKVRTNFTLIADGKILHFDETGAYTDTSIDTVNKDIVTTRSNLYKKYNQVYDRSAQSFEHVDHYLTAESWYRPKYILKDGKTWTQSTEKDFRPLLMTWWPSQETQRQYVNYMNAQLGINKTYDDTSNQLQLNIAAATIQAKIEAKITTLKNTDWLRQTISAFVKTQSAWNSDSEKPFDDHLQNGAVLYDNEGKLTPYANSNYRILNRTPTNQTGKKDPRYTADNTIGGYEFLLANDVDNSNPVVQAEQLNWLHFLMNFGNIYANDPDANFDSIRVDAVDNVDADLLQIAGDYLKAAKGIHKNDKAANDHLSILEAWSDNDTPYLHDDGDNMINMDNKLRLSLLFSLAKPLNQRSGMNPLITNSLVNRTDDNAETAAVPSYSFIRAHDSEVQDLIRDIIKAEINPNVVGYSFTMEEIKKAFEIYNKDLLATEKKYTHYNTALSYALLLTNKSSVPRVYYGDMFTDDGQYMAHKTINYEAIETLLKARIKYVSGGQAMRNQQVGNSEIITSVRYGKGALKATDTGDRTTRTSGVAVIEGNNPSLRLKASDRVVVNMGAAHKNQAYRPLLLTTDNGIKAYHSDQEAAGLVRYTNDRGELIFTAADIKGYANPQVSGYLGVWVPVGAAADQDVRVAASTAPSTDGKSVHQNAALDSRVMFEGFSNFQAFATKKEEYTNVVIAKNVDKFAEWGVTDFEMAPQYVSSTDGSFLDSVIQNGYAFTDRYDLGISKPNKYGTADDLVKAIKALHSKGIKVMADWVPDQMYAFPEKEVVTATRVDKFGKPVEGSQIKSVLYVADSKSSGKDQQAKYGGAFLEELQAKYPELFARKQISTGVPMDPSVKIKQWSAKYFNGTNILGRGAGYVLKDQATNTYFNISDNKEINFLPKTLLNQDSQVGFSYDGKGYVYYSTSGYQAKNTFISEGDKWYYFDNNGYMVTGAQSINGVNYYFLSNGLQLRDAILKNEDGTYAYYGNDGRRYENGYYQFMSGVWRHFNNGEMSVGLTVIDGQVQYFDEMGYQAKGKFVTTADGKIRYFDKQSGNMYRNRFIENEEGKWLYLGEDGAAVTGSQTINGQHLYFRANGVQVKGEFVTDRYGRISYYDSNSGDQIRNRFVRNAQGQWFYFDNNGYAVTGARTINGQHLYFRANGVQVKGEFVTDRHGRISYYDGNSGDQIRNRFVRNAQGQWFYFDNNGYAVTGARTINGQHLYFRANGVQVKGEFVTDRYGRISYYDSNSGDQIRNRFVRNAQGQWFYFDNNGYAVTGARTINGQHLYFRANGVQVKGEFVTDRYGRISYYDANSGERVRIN
The assay is described as follows: Inhibition of Wild-type Streptococcus mutans UA159 glucosyltransferase B at 50 uM by zymography. In short, it runs like this: (§1)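 Compound (50 µM) added to overnight S. mutans UA159 wild-type cultures; Gtfs concentrated from supernatants, run on duplicate SDS-PAGE; second gel used for zymogram, glucan band intensity taken as Gtf activity.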

Assay [2] concerns the target T2, Glucosyltransferase-SI (Streptococcus mutans serotype c (strain ATCC 700610 / UA159)) (UniProt P13470).
T2 sequence (whole entry): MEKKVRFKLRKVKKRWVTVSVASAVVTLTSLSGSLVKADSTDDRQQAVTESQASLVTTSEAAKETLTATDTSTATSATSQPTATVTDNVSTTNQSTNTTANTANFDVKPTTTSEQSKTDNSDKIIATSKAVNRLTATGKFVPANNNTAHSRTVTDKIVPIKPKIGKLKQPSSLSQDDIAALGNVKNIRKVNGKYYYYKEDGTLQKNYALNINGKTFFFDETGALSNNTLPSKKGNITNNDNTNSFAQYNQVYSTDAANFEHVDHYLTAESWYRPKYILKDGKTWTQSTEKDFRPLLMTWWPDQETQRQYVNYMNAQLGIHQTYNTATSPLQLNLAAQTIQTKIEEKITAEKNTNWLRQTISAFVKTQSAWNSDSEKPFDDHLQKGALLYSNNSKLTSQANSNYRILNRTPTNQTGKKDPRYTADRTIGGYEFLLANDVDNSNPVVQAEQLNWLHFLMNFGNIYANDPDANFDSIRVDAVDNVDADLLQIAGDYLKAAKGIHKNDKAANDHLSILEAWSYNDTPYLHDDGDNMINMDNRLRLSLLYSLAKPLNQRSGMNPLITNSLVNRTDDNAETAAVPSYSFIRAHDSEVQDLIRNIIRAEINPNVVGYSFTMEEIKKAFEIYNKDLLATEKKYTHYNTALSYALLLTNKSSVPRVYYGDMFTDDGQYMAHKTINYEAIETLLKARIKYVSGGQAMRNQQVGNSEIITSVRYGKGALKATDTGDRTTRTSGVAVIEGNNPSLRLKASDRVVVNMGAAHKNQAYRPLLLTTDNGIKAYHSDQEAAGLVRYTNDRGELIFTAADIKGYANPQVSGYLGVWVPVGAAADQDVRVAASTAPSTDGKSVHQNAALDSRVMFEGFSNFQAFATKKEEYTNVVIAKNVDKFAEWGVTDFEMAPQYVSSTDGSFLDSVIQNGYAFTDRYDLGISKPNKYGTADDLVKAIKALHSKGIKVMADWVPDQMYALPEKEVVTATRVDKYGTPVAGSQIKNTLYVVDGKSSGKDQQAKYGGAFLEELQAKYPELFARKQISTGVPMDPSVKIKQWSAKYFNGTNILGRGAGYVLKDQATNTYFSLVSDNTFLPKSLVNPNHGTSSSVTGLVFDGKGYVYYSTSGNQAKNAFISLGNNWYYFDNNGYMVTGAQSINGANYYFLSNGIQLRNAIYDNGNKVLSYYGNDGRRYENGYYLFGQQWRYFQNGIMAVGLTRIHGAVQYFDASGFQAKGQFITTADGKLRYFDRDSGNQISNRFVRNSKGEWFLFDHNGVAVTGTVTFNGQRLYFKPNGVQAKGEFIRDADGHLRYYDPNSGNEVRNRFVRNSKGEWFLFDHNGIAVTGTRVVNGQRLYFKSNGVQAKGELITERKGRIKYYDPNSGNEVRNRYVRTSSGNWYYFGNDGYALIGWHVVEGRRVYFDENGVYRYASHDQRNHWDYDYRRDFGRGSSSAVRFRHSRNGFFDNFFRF
Put plainly: Inhibition of Wild-type Streptococcus mutans UA159 glucosyltransferase C at 50 uM by zymography. In short, it runs like this: as §1

SMILES strings stand for the structures. Calls of active or inactive are those of the source. The calls are words filed in the database; no cut-off is given here.

As for `O=C(/C=C\c1ccc(O)cc1O)c1cccc(O)c1`, the inhibition entry in assay [1] and in assay [2] was “Active” in each case.

Take `O=C(/C=C/c1cc(O)c(O)cc1O)c1ccccc1O` (stereo in doubt; 18c): the inhibition entry in assay [1] and in assay [2] was “Active” throughout.

`O=C(/C=C/c1ccc(O)cc1O)c1ccc(O)cc1`: the inhibition result in assay [1] and in assay [2] was “Active” each time.

In the case of `O=C(/C=C\c1ccc(O)cc1O)c1ccc(O)cc1`, the inhibition result in assay [1] and in assay [2] was “Active” in each case.

As for `O=C(/C=C/c1ccc(O)cc1O)c1cccc(O)c1` (stereo in doubt; 9a), the inhibition entry in assay [1] and in assay [2] was “Active” in each case.
